According to ChEMBL document CHEMBL4393700, “Novel resveratrol-based flavonol derivatives: Synthesis and anti-inflammatory activity in vitro and in vivo” (Eur J Med Chem, 2019):
Activity calls are given as the source filed them. The rule behind the calls is not given here.

Columns and labels:
RAW264.7 [1] = assay: Antiinflammatory activity in mouse RAW264.7 cells assessed as inhibition of LPS-induced NO production at 10 uM pretreated for 1 hr followed by LPS stimulation and measured after 24 hrs by Griess reagent based assay; format: functional, cell-based
Outline: (§1)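 RAW264.7 in DMEM/10% FBS with penicillin-streptomycin, 37 °C, 5% CO2; seeded 6×10^4 cells/well, grown 24 h, pretreated 1 h with test agent (10 µM screen; 10, 5, 2.5, 1.25, 0.625 µM for concentration series), then LPS 0.5 µg/mL for 24 h. Supernatant nitrite measured with Griess reagent.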

RAW264.7 [2] = assay: Cytotoxicity against LPS-stimulated mouse RAW264.7 cells at 20 uM pretreated for 1 hr followed by LPS stimulation and measured after 24 hrs by MTT assay; conditions: raw264.7, 24 h
RAW264.7 [3] = assay: Antiinflammatory activity in mouse RAW264.7 cells assessed as reduction in LPS-induced TNF alpha production pretreated for 1 hr followed by LPS stimulation and measured after 24 hrs by ELISA; format: functional, cell-based
Outline: (§2)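 RAW264.7 seeded 6×10^4 cells/well, cultured 24 h; 1 h pretreatment at 10, 5, 2.5, 1.25 or 0.625 µM, then LPS 0.5 µg/mL for 24 h. IL-6 and TNF-α in conditioned medium quantified by ELISA.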

RAW264.7 [4] = assay: Antiinflammatory activity in mouse RAW264.7 cells assessed as reduction in LPS-induced IL-6 production pretreated for 1 hr followed by LPS stimulation and measured after 24 hrs by ELISA; format: functional, cell-based; outline: as §2
RAW264.7 [5] = assay: Antiinflammatory activity in mouse RAW264.7 cells assessed as reduction in LPS-induced NO production pretreated for 1 hr followed by LPS stimulation and measured after 24 hrs by Griess reagent based assay; format: functional, cell-based; outline: as §1
RAW264.7 [6] = assay: Inhibition of LPS-stimulated NFkappaB activation in mouse RAW264.7 cells assessed as reduction in IkappaB phosphorylation at 0.5 to 2 uM pretreated for 1 hr followed by LPS stimulation and measured after 30 mins by Western blot analysis; format: cell-based
Outline: (§3)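 RAW264.7 seeded 3×10^5 cells/well, 24 h; pretreated 1 h at 0.5, 1 or 2 µM, then LPS 0.5 µg/mL for 30 min. RIPA lysates (PMSF, phosphatase inhibitors) on 12% SDS-PAGE, PVDF; primary antibodies overnight 4 °C, HRP secondary 1:5000. Probed phospho/total ERK, JNK, p38, p-IκB, IκB, p-p65, p65, β-actin; three independent experiments.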

[7] = Toxicity in C57/BL6 mouse ALI model assessed as induction of inflammatory cell infiltration at 20 mg/kg, ip measured after 48 hrs by H and E staining based histopathological analysis; format: organism-based; conditions: in vivo
Outline: (§4)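 Mice given 20 mg/kg i.p. without LPS, compared with controls; lung sections stained with hematoxylin and eosin for edema, hemorrhage, inflammatory cell infiltration and alveolar structure.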

RAW264.7 [8] = assay: Inhibition of LPS-induced JNK phosphorylation in mouse RAW264.7 cells pretreated for 1 hr followed by LPS stimulation by Western blot analysis; format: cell-based; outline: as §3
Mus musculus [9] = assay: Antiinflammatory activity in C57/BL6 mouse ALI model assessed as reduction in LPS-induced pro-inflammatory alterations at 10 to 20 mg/kg, ip pretreated for 30 mins followed by LPS challenge and measured after 48 hrs by H and E staining based histopathological analysis; format: functional, organism-based
Outline: (§5)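 Male C57BL/6 mice, 18~22 g, acclimatized one week; 40 randomly split into control, LPS, and two LPS groups pretreated i.p. (10 or 20 mg/kg) 30 min before LPS (methods: 20 mg/kg tail vein; legend: 5 mg/kg intratracheal). Saline i.p. to controls. Sacrificed 48 h after LPS; read-outs lung MPO, body weight, upper right lobe wet/dry ratio (dried at 60 °C until constant), H&E on paraformaldehyde-fixed paraffin sections.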

Mus musculus [10] = assay: Antiinflammatory activity in C57/BL6 mouse ALI model assessed as reduction in LPS-induced pulmonary edema by measuring lung wet/dry weight ratio at 10 to 20 mg/kg, ip pretreated for 30 mins followed by LPS challenge and measured after 48 hrs; format: functional, organism-based; outline: as §5
[11] = Toxicity in C57/BL6 mouse ALI model assessed as mortality at 20 mg/kg, ip; format: organism-based; conditions: in vivo
Outline: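 Mice were given the compound at 20 mg/kg ip as solutions, with no LPS challenge. They were observed against an untreated control group, and lung sections were then stained with H&E to look for inflammation, hemorrhage, edema and alveolar damage.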

[12] = Toxicity in C57/BL6 mouse ALI model assessed as induction of lung edema at 20 mg/kg, ip measured after 48 hrs by H and E staining based histopathological analysis; format: organism-based; conditions: in vivo; outline: as §4
Mus musculus [13] = assay: Protection against LPS-induced acute lung injury in C57/BL6 mouse assessed as survival rate at 10 to 20 mg/kg, ip pretreated for 30 mins followed by LPS challenge and measured at 24 hrs (reference value: 60%); format: functional
RAW264.7 [14] = assay: Antiinflammatory activity in mouse RAW264.7 cells assessed as reduction in LPS-induced iNOS protein expression pretreated for 1 hr followed by LPS stimulation and measured after 24 hrs by Western blot analysis; format: functional, cell-based
Outline: (§6)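 Western blot in RAW264.7: 1 h pretreatment at 0.5–2 µM, LPS 0.5 µg/mL for 24 h; lysis in RIPA with PMSF and phosphatase inhibitors on ice 30 min, 12% SDS-PAGE, PVDF, primary antibodies overnight at 4 °C, HRP secondary 1:5000 1 h at room temperature; iNOS and COX-2 against β-actin; three separate experiments.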

RAW264.7 [15] = assay: Antiinflammatory activity in mouse RAW264.7 cells assessed as reduction in LPS-induced TLR4 protein expression pretreated for 1 hr followed by LPS stimulation and measured after 30 mins by Western blot analysis; format: functional, cell-based
RAW264.7 [16] = assay: Effect on total ERK expression level in LPS-induced mouse RAW264.7 cells pretreated for 1 hr followed by LPS stimulation and measured after 30 mins by Western blot analysis; format: ADME, cell-based; conditions: raw264.7, 0.5 h; outline: as §3
RAW264.7 [17] = assay: Effect on total p38 expression level in LPS-induced mouse RAW264.7 cells pretreated for 1 hr followed by LPS stimulation and measured after 30 mins by Western blot analysis; format: ADME, cell-based; conditions: raw264.7, 0.5 h; outline: as §3
Mus musculus [18] = assay: Antiinflammatory activity in C57/BL6 mouse ALI model assessed as reduction in LPS-induced lung edema at 10 to 20 mg/kg, ip pretreated for 30 mins followed by LPS challenge and measured after 48 hrs by H and E staining based histopathological analysis; format: functional, organism-based; outline: as §5
Mus musculus [19] = assay: Antiinflammatory activity in C57/BL6 mouse ALI model assessed as reduction in LPS-induced inflammatory cell infiltration at 10 to 20 mg/kg, ip pretreated for 30 mins followed by LPS challenge and measured after 48 hrs by H and E staining based histopathological analysis; format: functional, organism-based; outline: as §5
[20] = Toxicity in C57/BL6 mouse ALI model assessed as induction of pro-inflammatory alterations at 20 mg/kg, ip measured after 48 hrs by H and E staining based histopathological analysis; format: organism-based; conditions: in vivo; outline: as §4
[21] = Toxicity in C57/BL6 mouse ALI model assessed as induction of alveolar hemorrhage at 20 mg/kg, ip measured after 48 hrs by H and E staining based histopathological analysis; format: organism-based; conditions: in vivo; outline: as §4
Mus musculus [22] = assay: Protection against LPS-induced acute lung injury in C57/BL6 mouse assessed as survival rate at 20 mg/kg, ip pretreated for 30 mins followed by LPS challenge and measured after 48 hrs (reference value: 10%); format: functional
Mus musculus [23] = assay: Antiinflammatory activity in C57/BL6 mouse ALI model assessed as reduction in LPS-induced destruction of alveolar structure at 10 to 20 mg/kg, ip pretreated for 30 mins followed by LPS challenge and measured after 48 hrs by H and E staining based histopathological analysis; format: functional, organism-based; outline: as §5
Mus musculus [24] = assay: Effect on LPS-induced body weight loss in C57/BL6 mouse at 10 to 20 mg/kg, ip pretreated for 30 mins followed by LPS challenge; format: functional, organism-based; outline: as §5
RAW264.7 [25] = assay: Antiinflammatory activity in mouse RAW264.7 cells assessed as reduction in LPS-induced COX2 protein expression pretreated for 1 hr followed by LPS stimulation and measured after 24 hrs by Western blot analysis; format: functional, cell-based; outline: as §6
RAW264.7 [26] = assay: Inhibition of LPS-stimulated NFkappaB activation in mouse RAW264.7 cells assessed as reduction in p65 phosphorylation at 0.5 to 2 uM pretreated for 1 hr followed by LPS stimulation and measured after 30 mins by Western blot analysis; format: cell-based; outline: as §3
Mus musculus [27] = assay: Antiinflammatory activity in C57/BL6 mouse ALI model assessed as reduction in LPS-induced MPO level in lungs tissue at 10 to 20 mg/kg, ip pretreated for 30 mins followed by LPS challenge and measured after 48 hrs; format: functional, organism-based; outline: as §5
RAW264.7 [28] = assay: Effect on total JNK protein expression level in LPS-induced mouse RAW264.7 cells pretreated for 1 hr followed by LPS stimulation and measured after 30 mins by Western blot analysis; format: ADME, cell-based; conditions: raw264.7, 0.5 h; outline: as §3
RAW264.7 [29] = assay: Inhibition of LPS-stimulated NFkappaB activation in mouse RAW264.7 cells assessed as reduction in LPS-induced IkappaB degradation at 0.5 to 2 uM pretreated for 1 hr followed by LPS stimulation and measured after 30 mins by Western blot analysis; format: cell-based; outline: as §3
[30] = Toxicity in C57/BL6 mouse ALI model assessed as induction of destruction of alveolar structure at 20 mg/kg, ip measured after 48 hrs by H and E staining based histopathological analysis; format: organism-based; conditions: in vivo; outline: as §4
Mus musculus [31] = assay: Antiinflammatory activity in C57/BL6 mouse ALI model assessed as reduction in LPS-induced alveolar hemorrhage at 10 to 20 mg/kg, ip pretreated for 30 mins followed by LPS challenge and measured after 48 hrs by H and E staining based histopathological analysis; format: functional, organism-based; outline: as §5

COc1ccc(/C=C/c2cc(OC)cc(OC)c2-c2cc(=O)c3cc(F)ccc3o2)cc1
inhibition (RAW264.7 [1]): Active

CCOc1ccc(/C=C/c2cc(OC)cc(OC)c2-c2cc(=O)c3cc(OC)ccc3o2)cc1
Activity (RAW264.7 [2]): Non-Toxic

COc1ccc(/C=C/c2cc(OC)cc(OC)c2-c2cc(=O)c3cc(OC)ccc3o2)cc1
inhibition (RAW264.7 [1]): Active

COc1ccc(/C=C/c2cc(OC)cc(OC)c2-c2cc(=O)c3cc(OC)c(OC)cc3o2)cc1
Activity (RAW264.7 [2]): Non-Toxic

COc1ccc(/C=C/c2cc(OC)cc(OC)c2-c2oc3ccc(Br)cc3c(=O)c2O)cc1
inhibition (RAW264.7 [1]): Active

Oc1ccc(/C=C/c2cc(O)cc(O)c2)cc1
inhibition (RAW264.7 [1]): Active

COc1cc(/C=C/c2ccc(OCc3ccccc3)cc2)c(-c2cc(=O)c3cc(OC)ccc3o2)c(OC)c1
Activity (RAW264.7 [2]): Non-Toxic

COc1ccc(/C=C/c2cc(OC)cc(OC)c2-c2oc3ccc(Cl)cc3c(=O)c2O)cc1
Activity (RAW264.7 [3]): Dose-dependent effect
IC50 (RAW264.7 [3]): 7340 nM
inhibition (RAW264.7 [1]): Active
Activity (RAW264.7 [4]): Dose-dependent effect
IC50 (RAW264.7 [4]): 5060 nM
Activity (RAW264.7 [5]): Dose-dependent effect
IC50 (RAW264.7 [5]): 4830 nM

COc1cc(/C=C/c2ccc(OCc3ccccc3)cc2)c(-c2cc(=O)c3cc(Br)ccc3o2)c(OC)c1
Activity (RAW264.7 [2]): Non-Toxic

Cc1ccc(-c2cc(C(F)(F)F)nn2-c2ccc(S(N)(=O)=O)cc2)cc1
inhibition (RAW264.7 [1]): Active

CCOc1ccc(/C=C/c2cc(OC)cc(OC)c2-c2oc3ccc(OC)cc3c(=O)c2O)cc1
Activity (RAW264.7 [2]): Non-Toxic

CCOc1ccc(/C=C/c2cc(OC)cc(OC)c2-c2oc3ccccc3c(=O)c2O)cc1
inhibition (RAW264.7 [1]): Active

COc1ccc(/C=C/c2cc(OC)cc(OC)c2-c2oc3cc(C)ccc3c(=O)c2O)cc1
Activity (RAW264.7 [2]): Non-Toxic

COc1ccc(/C=C/c2cc(OC)cc(OC)c2-c2oc3ccc(F)cc3c(=O)c2O)cc1
inhibition (RAW264.7 [6]): Active
Activity [7]: Non-Toxic
inhibition (RAW264.7 [8]): inactive
Activity (Mus musculus [9]): Active
Activity (Mus musculus [10]): Active
Activity [11]: Non-Toxic
Activity (RAW264.7 [3]): Dose-dependent effect
IC50 (RAW264.7 [3]): 1920 nM
Activity [12]: Non-Toxic
Activity (Mus musculus [13]): 90%
Activity (RAW264.7 [14]): Dose-dependent effect
Activity (RAW264.7 [15]): Dose-dependent effect
Activity (RAW264.7 [16]): Non-Toxic
Activity (RAW264.7 [17]): Non-Toxic
Activity (Mus musculus [18]): Active
Activity (Mus musculus [19]): Active
Activity [20]: Non-Toxic
Activity [21]: Non-Toxic
Activity (Mus musculus [22]): 50%
Activity (Mus musculus [23]): Active
Activity (Mus musculus [24]): inactive
inhibition (RAW264.7 [1]): Active
Activity (RAW264.7 [25]): Dose-dependent effect
inhibition (RAW264.7 [26]): Active
Activity (Mus musculus [27]): Active
Activity (RAW264.7 [28]): Non-Toxic
inhibition (RAW264.7 [29]): Active
Activity [30]: Non-Toxic
Activity (RAW264.7 [4]): Dose-dependent effect
IC50 (RAW264.7 [4]): 1120 nM
Activity (RAW264.7 [5]): Dose-dependent effect
IC50 (RAW264.7 [5]): 1350 nM
Activity (Mus musculus [31]): Active

COc1ccc(/C=C/c2cc(OC)cc(OC)c2-c2oc3ccc(OC)cc3c(=O)c2O)cc1
Activity (RAW264.7 [3]): Dose-dependent effect
IC50 (RAW264.7 [3]): 5000 nM
inhibition (RAW264.7 [1]): Active
Activity (RAW264.7 [4]): Dose-dependent effect
IC50 (RAW264.7 [4]): 2370 nM
Activity (RAW264.7 [5]): Dose-dependent effect
IC50 (RAW264.7 [5]): 1780 nM
